ChEMBL document CHEMBL1142988 (J Med Chem, 2007)
The source made the active and inactive calls. No cut-off for these calls is given here.

How the values were obtained:
[1] = Antagonist activity at native AMPA receptor assessed as fDR-VRP reduction of neonatal rat spinal cord motorneurones; type: functional
In short: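 Neonatal (1-5-day-old, non-anaesthetized) rat hemisected spinal cord. Concentration-response curves for antagonist (5 min applications) on the fast component of the dorsal root-evoked ventral root potential, with 2 mM MgSO4 and 50 µM (R)-AP5 (30 min preincubation) to block NMDA receptors; mean ± SEM, n = 3.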

[2] = target: Glutamate receptor ionotropic, kainate 1 (Rattus norvegicus, UniProt P22756); experiment: Activity at native GLUK5 kainate receptor assessed as antagonism of kainite-induced depolarization of neonatal non-anaesthetised rat dorsal root fibres
Sequence of Glutamate receptor ionotropic, kainate 1 (P22756 whole entry): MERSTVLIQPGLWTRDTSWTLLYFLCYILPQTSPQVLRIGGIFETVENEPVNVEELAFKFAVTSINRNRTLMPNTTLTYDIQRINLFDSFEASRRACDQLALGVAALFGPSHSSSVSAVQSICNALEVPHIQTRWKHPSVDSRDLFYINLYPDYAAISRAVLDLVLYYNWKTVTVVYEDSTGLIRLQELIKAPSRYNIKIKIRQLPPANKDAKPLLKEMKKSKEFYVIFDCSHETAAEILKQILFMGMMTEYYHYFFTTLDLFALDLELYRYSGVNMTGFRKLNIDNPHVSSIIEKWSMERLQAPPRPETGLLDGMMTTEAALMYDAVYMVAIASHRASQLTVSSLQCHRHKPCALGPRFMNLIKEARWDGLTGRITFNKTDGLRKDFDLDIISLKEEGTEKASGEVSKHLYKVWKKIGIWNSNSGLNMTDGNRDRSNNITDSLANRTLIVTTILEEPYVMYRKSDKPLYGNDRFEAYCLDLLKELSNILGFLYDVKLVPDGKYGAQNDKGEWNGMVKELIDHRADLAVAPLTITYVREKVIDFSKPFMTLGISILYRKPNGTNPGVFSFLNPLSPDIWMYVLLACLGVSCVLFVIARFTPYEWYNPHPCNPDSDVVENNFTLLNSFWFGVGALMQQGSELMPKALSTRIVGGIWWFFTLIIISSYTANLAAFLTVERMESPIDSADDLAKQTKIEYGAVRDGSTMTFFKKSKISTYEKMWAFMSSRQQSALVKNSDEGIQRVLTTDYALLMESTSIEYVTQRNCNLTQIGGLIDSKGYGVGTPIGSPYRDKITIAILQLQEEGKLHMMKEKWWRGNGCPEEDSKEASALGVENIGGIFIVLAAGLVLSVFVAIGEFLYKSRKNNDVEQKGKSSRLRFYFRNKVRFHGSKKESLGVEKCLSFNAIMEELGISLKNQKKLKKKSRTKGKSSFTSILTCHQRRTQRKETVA

[3] = Activity at native AMPA receptor assessed as antagonism of (S)-5-fluoriwillardiine-induced depolarization of neonatal rat spinal cord motorneurones; type: functional
Glutamate receptor 2 = Glutamate receptor 2 (Homo sapiens, UniProt P42262); experiment: Antagonist activity at human recombinant GLUA2-AMPA receptor expressed in HEK293 cells assessed as inhibition of glutamate-stimulated calcium influx by FLIPR assay; type: functional, cell-based
Sequence of Glutamate receptor 2 (P42262 whole entry): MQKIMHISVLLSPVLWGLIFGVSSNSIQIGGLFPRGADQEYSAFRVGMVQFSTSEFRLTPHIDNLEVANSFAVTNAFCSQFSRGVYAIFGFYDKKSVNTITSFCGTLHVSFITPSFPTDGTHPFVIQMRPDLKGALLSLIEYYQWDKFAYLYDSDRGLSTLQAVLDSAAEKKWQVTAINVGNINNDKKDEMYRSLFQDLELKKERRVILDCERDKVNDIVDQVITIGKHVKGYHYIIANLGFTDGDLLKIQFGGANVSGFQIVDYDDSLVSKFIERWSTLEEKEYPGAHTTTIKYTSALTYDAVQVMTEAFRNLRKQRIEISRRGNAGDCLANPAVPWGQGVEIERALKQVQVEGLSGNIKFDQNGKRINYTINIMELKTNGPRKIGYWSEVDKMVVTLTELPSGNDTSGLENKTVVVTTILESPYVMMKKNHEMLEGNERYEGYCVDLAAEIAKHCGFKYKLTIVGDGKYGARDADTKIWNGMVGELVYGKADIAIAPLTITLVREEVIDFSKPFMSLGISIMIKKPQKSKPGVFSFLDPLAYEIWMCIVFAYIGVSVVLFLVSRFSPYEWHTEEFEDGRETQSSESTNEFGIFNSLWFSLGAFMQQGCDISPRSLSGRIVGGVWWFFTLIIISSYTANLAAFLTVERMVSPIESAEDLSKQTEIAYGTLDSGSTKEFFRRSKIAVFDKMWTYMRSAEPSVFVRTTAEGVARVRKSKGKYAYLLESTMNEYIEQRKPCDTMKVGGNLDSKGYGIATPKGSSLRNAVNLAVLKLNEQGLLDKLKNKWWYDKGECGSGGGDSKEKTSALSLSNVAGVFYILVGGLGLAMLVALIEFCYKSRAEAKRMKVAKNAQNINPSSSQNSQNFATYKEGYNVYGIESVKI

[4] = target: Glutamate receptor ionotropic, kainate 1 (Homo sapiens) (UniProt P39086); experiment: Antagonist activity at human recombinant GLUK5 receptor expressed in HEK293 cells assessed as inhibition of glutamate-stimulated calcium influx by FLIPR assay; type: functional, cell-based
Sequence of Glutamate receptor ionotropic, kainate 1 (Homo sapiens) (P39086 whole entry): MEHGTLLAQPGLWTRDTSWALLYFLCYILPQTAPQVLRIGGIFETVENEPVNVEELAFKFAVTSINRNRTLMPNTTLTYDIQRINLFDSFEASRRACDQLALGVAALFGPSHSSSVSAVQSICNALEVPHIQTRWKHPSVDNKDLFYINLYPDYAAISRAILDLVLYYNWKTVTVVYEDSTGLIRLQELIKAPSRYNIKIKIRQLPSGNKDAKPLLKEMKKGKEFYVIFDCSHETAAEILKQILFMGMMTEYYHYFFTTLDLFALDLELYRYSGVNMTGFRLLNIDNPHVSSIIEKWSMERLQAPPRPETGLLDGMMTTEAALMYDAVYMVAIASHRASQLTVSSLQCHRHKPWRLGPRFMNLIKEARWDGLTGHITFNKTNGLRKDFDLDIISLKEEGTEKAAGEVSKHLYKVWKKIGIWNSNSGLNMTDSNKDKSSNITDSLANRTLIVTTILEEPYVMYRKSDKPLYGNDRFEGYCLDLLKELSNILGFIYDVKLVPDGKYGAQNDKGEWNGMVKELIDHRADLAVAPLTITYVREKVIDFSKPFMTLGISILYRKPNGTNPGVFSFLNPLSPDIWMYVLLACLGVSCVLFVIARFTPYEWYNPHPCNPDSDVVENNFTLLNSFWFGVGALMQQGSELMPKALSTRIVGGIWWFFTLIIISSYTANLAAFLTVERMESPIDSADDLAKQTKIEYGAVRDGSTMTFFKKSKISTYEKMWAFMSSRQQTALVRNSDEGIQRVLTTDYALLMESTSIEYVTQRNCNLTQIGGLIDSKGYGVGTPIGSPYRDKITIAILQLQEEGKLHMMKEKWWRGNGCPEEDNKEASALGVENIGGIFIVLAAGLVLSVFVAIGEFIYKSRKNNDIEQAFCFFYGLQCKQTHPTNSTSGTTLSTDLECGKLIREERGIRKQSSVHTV
In short: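 Human GLUK5(Q) cells (Bmax of [3H]kainate binding 1.7 pmol/mg) loaded with calcium dye and read on FLIPR. Kb derived from IC50 by Cheng-Prusoff. Mean ± SEM, n = 3.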

[5] = target: Glutamate receptor ionotropic, kainate 1 (Homo sapiens) (UniProt P39086); experiment: Antagonist activity at human recombinant GLUK5/GLUK2 expressed in HEK293 cells assessed as inhibition of glutamate-stimulated calcium influx by FLIPR assay; type: functional, cell-based
[6] = Antagonist activity at human recombinant GLUK5/GLUK6 expressed in HEK293 cells assessed as inhibition of glutamate-stimulated calcium influx by FLIPR assay; type: functional, cell-based
[7] = target: Glutamate receptor ionotropic, kainate 2 (Homo sapiens, UniProt Q13002); experiment: Antagonist activity at human recombinant GLUK6 expressed in HEK293 cells assessed as inhibition of glutamate-stimulated calcium influx by FLIPR assay; type: functional, cell-based
Sequence of Glutamate receptor ionotropic, kainate 2 (Q13002 whole entry): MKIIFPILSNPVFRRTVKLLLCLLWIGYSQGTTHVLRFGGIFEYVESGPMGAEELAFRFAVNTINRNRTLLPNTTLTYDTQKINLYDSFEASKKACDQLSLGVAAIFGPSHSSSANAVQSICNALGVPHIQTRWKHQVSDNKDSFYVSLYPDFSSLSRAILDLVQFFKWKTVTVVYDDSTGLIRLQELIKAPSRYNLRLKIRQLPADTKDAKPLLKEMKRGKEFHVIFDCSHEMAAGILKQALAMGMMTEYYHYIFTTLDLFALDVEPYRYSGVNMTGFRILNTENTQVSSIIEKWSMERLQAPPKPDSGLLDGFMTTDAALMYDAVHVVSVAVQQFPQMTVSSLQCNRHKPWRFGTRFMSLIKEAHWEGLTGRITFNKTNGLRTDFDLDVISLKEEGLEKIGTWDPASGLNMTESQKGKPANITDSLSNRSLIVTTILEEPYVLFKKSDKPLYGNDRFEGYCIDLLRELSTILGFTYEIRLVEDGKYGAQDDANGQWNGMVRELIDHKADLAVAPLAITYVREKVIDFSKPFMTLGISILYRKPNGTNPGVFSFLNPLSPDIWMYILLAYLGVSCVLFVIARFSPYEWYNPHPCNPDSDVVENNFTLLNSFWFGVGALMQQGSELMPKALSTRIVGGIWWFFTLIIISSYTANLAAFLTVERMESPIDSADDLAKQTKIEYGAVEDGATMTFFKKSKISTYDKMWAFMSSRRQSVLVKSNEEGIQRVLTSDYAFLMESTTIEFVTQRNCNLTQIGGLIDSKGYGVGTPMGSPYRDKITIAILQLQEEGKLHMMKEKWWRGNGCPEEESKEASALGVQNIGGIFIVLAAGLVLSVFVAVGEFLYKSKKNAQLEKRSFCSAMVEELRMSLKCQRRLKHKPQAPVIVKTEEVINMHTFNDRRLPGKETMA

[8] = Antagonist activity at human recombinant GLUK6/GLUK2 expressed in HEK293 cells assessed as inhibition of glutamate-stimulated calcium influx by FLIPR assay; type: functional, cell-based
[9] = target: T1, Glutamate NMDA receptor (Rattus norvegicus) (UniProt P35439+Q00959+Q00960+Q00961+Q62645+Q8VHN2+Q9R1M7); experiment: Antagonist activity at NMDA receptor assessed as inhibition of NMDA-induced depolarization of neonatal rat spinal cord motoneurons at 10 uM; type: functional
[10] = target: Metabotropic glutamate receptor 1 (Rattus norvegicus) (UniProt P23385); experiment: Antagonist activity at mGlu1 receptor assessed as inhibition of DHPG-induced depolarization of neonatal rat motoneurons at 10 uM; type: functional
[11] = target: Metabotropic glutamate receptor 5 (Rattus norvegicus) (UniProt P31424); experiment: Antagonist activity at mGlu5 receptor assessed as inhibition of DHPG-induced depolarization of neonatal rat spinal cord motoneurons at 10 uM; type: functional
Sequence of Metabotropic glutamate receptor 5 (Rattus norvegicus) (P31424 21-1203 limits assumed): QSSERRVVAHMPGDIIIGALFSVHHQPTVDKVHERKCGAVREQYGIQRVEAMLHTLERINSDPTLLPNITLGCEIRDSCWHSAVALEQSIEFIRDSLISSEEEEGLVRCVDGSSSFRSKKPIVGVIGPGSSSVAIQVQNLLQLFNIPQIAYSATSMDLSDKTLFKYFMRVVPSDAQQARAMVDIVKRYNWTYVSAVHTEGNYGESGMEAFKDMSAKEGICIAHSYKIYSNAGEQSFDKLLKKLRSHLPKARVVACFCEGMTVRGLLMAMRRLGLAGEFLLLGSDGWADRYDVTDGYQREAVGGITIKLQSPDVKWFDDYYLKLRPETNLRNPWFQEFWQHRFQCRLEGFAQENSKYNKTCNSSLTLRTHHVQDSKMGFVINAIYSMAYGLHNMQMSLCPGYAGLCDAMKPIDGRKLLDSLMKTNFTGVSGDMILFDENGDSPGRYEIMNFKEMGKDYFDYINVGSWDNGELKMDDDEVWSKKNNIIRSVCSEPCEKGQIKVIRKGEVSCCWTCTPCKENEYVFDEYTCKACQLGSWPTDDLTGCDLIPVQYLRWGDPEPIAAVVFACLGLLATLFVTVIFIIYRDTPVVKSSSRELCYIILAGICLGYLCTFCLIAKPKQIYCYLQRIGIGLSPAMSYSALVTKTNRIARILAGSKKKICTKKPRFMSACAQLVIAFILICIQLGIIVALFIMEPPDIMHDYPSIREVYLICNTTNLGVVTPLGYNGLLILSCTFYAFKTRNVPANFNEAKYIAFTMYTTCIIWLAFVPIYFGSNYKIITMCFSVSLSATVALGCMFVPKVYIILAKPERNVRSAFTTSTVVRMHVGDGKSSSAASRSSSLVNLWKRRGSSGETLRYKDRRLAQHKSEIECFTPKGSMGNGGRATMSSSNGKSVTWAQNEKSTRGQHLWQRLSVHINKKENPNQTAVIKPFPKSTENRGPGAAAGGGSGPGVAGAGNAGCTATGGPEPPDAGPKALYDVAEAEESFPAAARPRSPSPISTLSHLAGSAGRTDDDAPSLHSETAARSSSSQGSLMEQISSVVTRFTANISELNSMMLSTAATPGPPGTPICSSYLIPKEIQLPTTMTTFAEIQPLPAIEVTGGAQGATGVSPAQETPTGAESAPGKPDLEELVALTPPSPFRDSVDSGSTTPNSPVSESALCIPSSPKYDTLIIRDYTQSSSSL

[12] = Antagonist activity at human recombinant GLUK6/GLUK2 expressed in HEK293 cells assessed as inhibition of glutamate-stimulated calcium influx at 100 uM by FLIPR assay; type: functional
[13] = target: T1, Glutamate NMDA receptor (Rattus norvegicus); experiment: Antagonist activity at NMDA receptor assessed as inhibition of NMDA-induced depolarization of neonatal rat spinal cord motoneurons at 1 uM; type: functional
[14] = target: Metabotropic glutamate receptor 1 (Rattus norvegicus) (UniProt P23385); experiment: Antagonist activity at mGlu1 receptor assessed as inhibition of DHPG-induced depolarization of neonatal rat spinal cord motoneurons at 1 uM; type: functional
[15] = target: Metabotropic glutamate receptor 5 (Rattus norvegicus) (UniProt P31424); experiment: Antagonist activity at mGlu5 receptor assessed as inhibition of DHPG-induced depolarization of neonatal rat spinal cord motoneurons at 1 uM; type: functional

SMILES | IC50 [1] [µM] | Kd [2] [µM] | IC50 [8] [µM] | other results
Cc1cn(C[C@H](N)C(=O)O)c(=O)n(Cc2c(C(=O)O)sc(Br)c2Br)c1=O | 2.8 | 0.01 |  | 
N[C@@H](Cn1cc(Br)c(=O)n(Cc2ccsc2C(=O)O)c1=O)C(=O)O | 42.9 | 0.025 |  | 
N[C@@H](Cn1ccc(=O)n(Cc2ccsc2C(=O)O)c1=O)C(=O)O | 31.2 | 0.105 | > 100 | Kd [3]: 71.4 µM; IC50 (Glutamate receptor 2): > 100 µM; Kb [4]: 0.12 µM; Kb [5]: 0.18 µM; Kb [6]: 0.12 µM; IC50 [7]: > 100 µM
N#Cc1cc2c(cc1[N+](=O)[O-])=NC(=O)C(=O)N=2 |  | 1.38 |  | 
Cc1cn(C[C@H](N)C(=O)O)c(=O)n(Cc2ccoc2C(=O)O)c1=O | 25.1 | 0.08 |  | 
Cc1cn(C[C@H](N)C(=O)O)c(=O)n(Cc2ccsc2C(=O)O)c1=O | 16.2 | 0.018 | > 100 | Kd [3]: 83.4 µM; Activity [9]: inactive; Activity [10]: inactive; Activity [11]: inactive; IC50 (Glutamate receptor 2): > 100 µM; Kb [4]: 0.01 µM; Kb [5]: 0.008 µM; IC50 [7]: > 100 µM; inhibition at 100 µM [12]: 27%
N[C@@H](Cn1cc(C(F)(F)F)c(=O)n(Cc2ccsc2C(=O)O)c1=O)C(=O)O | 55.3 | 0.055 |  | 
N[C@@H](Cn1ccc(=O)n(Cc2ccoc2C(=O)O)c1=O)C(=O)O | 11.7 | 1.88 |  | 
Cc1cn(C[C@H](N)C(=O)O)c(=O)n(Cc2cc(-c3ccccc3)sc2C(=O)O)c1=O | 16.6 | 0.012 | > 100 | Kd [3]: 108 µM; Activity [13]: inactive; Activity [14]: inactive; Activity [15]: inactive; IC50 (Glutamate receptor 2): > 100 µM; Kb [4]: 0.007 µM; Kb [5]: 0.005 µM; IC50 [7]: > 100 µM
NS(=O)(=O)c1cccc2c1c([N+](=O)[O-])cc1nc(O)c(O)nc12 [NBQX] |  |  | 135 | IC50 [6]: 28 µM

Second part, led by results:

IC50 [1] [µM] | Kd [2] [µM] | IC50 [8] [µM] | SMILES | other results
18.5 | 0.358 |  | N[C@@H](Cn1cc(F)c(=O)n(Cc2ccccc2C(=O)O)c1=O)C(=O)O | 
63.9 | 0.102 |  | N[C@@H](Cn1cc(Br)c(=O)n(Cc2ccccc2C(=O)O)c1=O)C(=O)O | 
74.1 |  |  | N[C@@H](Cn1cc(I)c(=O)n(Cc2ccccc2C(=O)O)c1=O)C(=O)O | 
106 |  | > 300 | N[C@@H](Cn1ccc(=O)n(Cc2ccccc2C(=O)O)c1=O)C(=O)O | IC50 (Glutamate receptor 2): > 300 µM; Kb [4]: 0.6 µM; Kb [5]: 1 µM; Kb [6]: 0.8 µM; IC50 [7]: > 300 µM
51.2 | 0.023 |  | Cc1cn(C[C@H](N)C(=O)O)c(=O)n(Cc2ccccc2C(=O)O)c1=O | 
